A selection: hits, their analogues and other compounds. The true share with any hit is near 3.1%.
Fh CTSL1 inh – counter-screen for PFM18AAP inhibitors: inhibitors of F. hepatica cathepsin L1 | recombinant F. hepatica cathepsin L1, Z-Leu-Arg-MCA fluorescence | inhibition, % at 5.96 µM | actives 0.49% (n = 300,000) | AID 1906;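 active = inhibition above the mean of all tested compounds plus 3 SD, set per screening campaign, cut at about 17% in these data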;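 note: 0% = plate median of test compound wells and 100% = 1 µM Z-Phe-Ala-diazomethylketone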
PP1 inh – blocks human PP1-alpha phosphatase, a PP5 counter-screen | actives 0.9% (n = 320,000) | inhibition, % at 6.7 µM | purified PP1alpha, OMFP fluorescence | P62136 | AID 2235;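 active = inhibition above the mean inhibition of all tested compounds plus 3 SD, computed separately for each screening campaign, cut at about 15% in these data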
Target sequence (P62136 whole entry, looked up): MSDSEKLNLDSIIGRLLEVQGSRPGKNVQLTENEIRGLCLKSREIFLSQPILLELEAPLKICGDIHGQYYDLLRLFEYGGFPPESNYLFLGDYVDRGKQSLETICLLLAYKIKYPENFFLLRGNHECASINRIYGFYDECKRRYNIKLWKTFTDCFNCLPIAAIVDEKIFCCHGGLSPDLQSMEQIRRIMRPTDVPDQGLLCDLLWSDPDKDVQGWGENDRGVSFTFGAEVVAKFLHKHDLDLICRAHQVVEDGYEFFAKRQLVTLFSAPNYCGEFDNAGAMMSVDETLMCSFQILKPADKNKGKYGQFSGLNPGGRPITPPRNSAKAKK
Myeloid diff MLP – promotes myeloid progenitor differentiation; actives 1% (n = 360,000); calls only at 10 µM; ER-HoxA9 myeloid progenitors, lysozyme-GFP differentiation, flow cytometry;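 active = normalized GFP-positive differentiation at or above the plate's own cutoff, the solvent-only control mean plus 3 SD; inconclusive = no clear call, values can overlap the other calls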;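 note: cells exposed to compound for four days before flow analysis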
PP5 inh – blocks human protein phosphatase 5 activity; P53041; purified PP5c, OMFP substrate fluorescence; inhibition, % at 6.7 µM; actives 0.18% (n = 320,000);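 active = inhibition above the campaign's mean inhibition across all tested compounds plus 3 SD, cut at about 9.5% in these data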;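 note: 0% = DMSO only and 100% = 100 µM cantharidin control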
NadD block – NadD (S. aureus) enzyme inhibition | purified NadD enzyme, colorimetric absorbance read-out | inhibition, % at 20 µM | actives 0.78% (n = 360,000) | AID 602399; in the data active = inhibition above about 26%
core dimer inh – HCV core protein dimerization inhibition; TR-FRET GST/Flag-core106 dimerization, 1536-well; inhibition, % at 5 µM; actives 0.33% (n = 300,000);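 active = inhibition above the mean of all tested compounds plus 3 SD, set per screening campaign, cut at about 45% in these data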
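assay system = GST-tagged and Flag-tagged HCV core protein residues 1-106 | controls = unlabelled core106 and no-GST-core106 wells | incubation = compound-protein-antibody incubation 4 h at 22.5 °C | probe or stimulus = Eu donor and XL665 acceptor anti-tag antibodies | read-out = % inhibition based on acceptor/donor emission ratio | signal = TR-FRET 671 and 617 nm emission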
Starred values were filed as active, the others as inactive; i = inactive; ? = inconclusive; . = no result given; + = active, no number; ! = not confirmed by another sample.

SMILES	Fh CTSL1 inh	PP1 inh	Myeloid diff MLP	PP5 inh	NadD block	core dimer inh
CC(=O)c1ccc(OCC(=O)OCc2cc(-c3ccco3)on2)cc1	.	-1	i	1	0	.
CC(C)NC(=O)CC(=O)N/N=C\c1ccccc1C(=O)O	-3	-3	i	-1	-2	-5
CC(=O)Nc1ccc(N2C(=O)c3ccc(C(=O)Nc4nnc(SCc5ccc(F)cc5)s4)cc3C2=O)cc1	-2	-3	i	3	31*	34
C(=N\Nc1nc2ccccc2[nH]1)/c1ccc2ncccc2c1	11	0	+	-1	-3	-15
O=C(CN1C(=O)C2C3C=CC(C3)C2C1=O)Nc1ccc2nccnc2c1 (centres undefined)	20*	-4	i	1	4	4
CCCN(CCC)C(=O)CC(c1ccccc1)c1ccco1 (centres undefined)	41*	-1	i	3	3	11
Cc1cc(C)n2nc3nc(N4CCCC4)nc(-c4ccccc4)c3c2n1	0	11	i	-2	22	48*
CCOCCCNC(=O)Cn1nc(Cc2ccncc2)c2ccccc2c1=O	-1	0	i	1	0	2
CCCc1cc(Nc2cccc(OC)c2)n2ncnc2n1	18*	-4	i	3	3	-1
Cc1ccc(Oc2nnc(-c3ccccc3)c3ccccc23)cc1	6	2	i	1	6	-1
COC(=O)Nc1ccc(S(=O)(=O)N2CCC(C(=O)NC3CCCCC3)CC2)cc1	1	1	+	-1	-2	-8
COCCn1cnnc1SCC(=O)Nc1ccc(N2CCCCC2)cc1	.	0	i	1	-4	.
Cn1c(SCC(=O)NC2CCCCC2)nnc1-c1ccccc1O	-3	-3	i	2	1	-2
O=C1/C(=C/c2ccc(O)c([N+](=O)[O-])c2)SC(=S)N1Cc1ccccc1	2	2	i	2	17	5
Cc1ncc(CN2CCN(Cc3ccccc3)C(CCO)C2)s1 (centres undefined)	2	0	+	3	1	-6
CC(C)Oc1cc(F)ccc1-c1cc(C(=O)NCc2ccccc2)[nH]n1	.	.	i	.	4	.
Cc1ccc(NC(=O)COC(=O)C(CC(C)C)N2C(=O)C3CC=CCC3C2=O)c(C)c1 (centres undefined)	17*	2	i	1	-3	6
Cn1cc([C@]2(O)C(=O)Nc3cccc(Cl)c32)c2ccccc21	.	.	i	.	.	.
N=C1C(c2nc(-c3ccc(Br)cc3)cs2)=C(O)CN1NC(=O)c1ccc([N+](=O)[O-])cc1	4	0	i	-1	7	53*
COc1cccc(/C=N/NC(=O)CSc2nnc(C)n2-c2ccccc2)c1O	0	1	i	2	0	-2
O=C(COc1ccccc1)Nc1nnc(-c2ccc(Cl)s2)o1	-1	19*	i	1	-2	-9
CN1CCN(S(=O)(=O)c2cccc(C(=O)N(Cc3nnc(-c4ccccc4Cl)o3)C3CC3)c2)CC1	8	-1	i	-1	-3	0
Cc1ccccc1CN1C(=O)C(C)S/C1=N/N=C/c1ccco1 (centres undefined)	-1	-3	i	0	7	0
CC(NC(=O)C12CC3CC(CC(C3)C1)C2)C(=O)NN=Cc1ccc([N+](=O)[O-])o1 (centres undefined)	.	.	i	.	0	.
C(=Nc1ccc(Nc2ccccc2)cc1)c1ccc2ccccc2c1	-2	-1	i	2	0	-32
SMILES	Fh CTSL1 inh	PP1 inh	Myeloid diff MLP	PP5 inh	NadD block	core dimer inh
Cc1ccc(S(=O)(=O)/N=C2/NC(=O)/C(=C\c3cc(Br)cc(Br)c3O)S2)cc1	.	.	i	.	41*	.
COc1ccc(S(=O)(=O)N2CCOCC2)cc1C(=O)Nc1ccc(N2CCCCCC2)cc1	.	.	i	.	20	.
O=C1/C(=C\c2ccc(O)cc2)SC(=S)N1Cc1ccccc1	-1	1	+	1	-2	-7
CCc1nnc(NC(=O)CSc2nccn2-c2cccc(C)c2)s1	3	-3	+	0	-5	5
O=C1CCCC2=C1C(c1ccc(O)c(O)c1)Nc1ccc3ccccc3c12 (centres undefined)	-2	-4	i	-1	9	2
CCCC(C)(C)C(=O)N1CCC1(C)C(=O)NS(=O)(=O)c1ccc(Cl)cc1 (centres undefined)	.	.	i	.	0	.
COc1cccc(C2c3c(-c4ccccc4O)n[nH]c3C(=O)N2Cc2ccco2)c1 (centres undefined)	-6	4	i	6	7	8
COc1ccc(CCNC(=O)CS(=O)(=O)c2cn(CC(=O)N(C(C)C)C(C)C)c3ccccc23)cc1OC	17*	-6	i	0	-1	0
CCOC(=O)C1=C(CSc2nc3c(cc2C#N)CN(C)CC3)OC(N)=C(C#N)C1c1ccc(F)cc1 (centres undefined)	-1	16*	i	5	16	44
COc1ccc2c(c1)C(=O)N1[C@H]3c4cc(Cl)ccc4OC[C@@H]3[C@H](c3ccccc3)[C@]1(C)C(=O)N2	.	.	+	.	22	.
CC(=O)Cc1cc(O)c2ccccc2c1OC(=O)c1ccc(Br)cc1	7	-4	+	1	-7	-2
CCOc1ccccc1Nc1ncnc2ccccc12	1	-3	i	4	5	-3
CC1CN(C(=O)C(C)OC(=O)c2ccc3ncsc3c2)CC(C)O1 (centres undefined)	.	-4	i	0	-1	.
O=C1CC(c2ccc(O)c(O)c2)Oc2cc(O)cc(O)c21 (centres undefined)	0	16*	i	0	-4	1
Cc1cccc(-c2cc3nc(-c4ccccc4)cc(N4CCC5(CC4)OCCO5)n3n2)c1	20*	0	i	1	14	8
COc1cccc(CNC(=O)CCCn2ncn3c(cc4occc43)c2=O)c1	1	-4	+	2	-8	-1
COc1ccc(C2=NN(C(=O)CSC3=NN4CCCC(=O)N=C4S3)C(c3cccc(OC)c3OC)C2)cc1 (centres undefined)	1	-1	i	2	6	4
Cc1ccc(NS(=O)(=O)c2cc(-c3n[nH]c(=O)c4ccccc34)ccc2C)cc1	3	3	+	2	2	4
O=C(COC(=O)C1CC(=O)N(Cc2ccccc2)C1)c1ccc(Br)cc1 (centres undefined)	-38	2	i	5	-2	3
Cc1ccccc1SCC(=O)OCC(=O)NCc1ccccc1	.	.	i	.	0	.
COC(=O)C1=NN(c2ccccc2OC)C2C(=O)N(c3ccccc3OC)C(=O)C12 (centres undefined)	-1	0	i	2	1	-9
O=C(CCl)N1CCN(S(=O)(=O)c2ccc3ccccc3c2)CC1	19*	0	i	-1	-3	12
CCCNC(=O)C1(C)CCCN(CC(=O)c2ccccc2OC)C1 (centres undefined)	.	.	i	.	6	.
